pIC50: −log10 of the molar value.
What was measured:
[1] = target: T1, cGMP-specific 3',5'-cyclic phosphodiesterase (Homo sapiens, UniProt O76074); assay: Inhibition of human phosphodiesterase 5
[2] = target: Phosphodiesterases; PDE5 & PDE6 (Homo sapiens) (UniProt O76074+Q13956+P18545+P35913+O43924+P16499+P51160); assay: Relative binding to Phosphodiesterase 6 and Phosphodiesterase 5, ratio of IC50; format: protein assay
[3] = target: Phosphodiesterase, PDE1/PDE5 (Homo sapiens) (UniProt O76074+P54750+Q01064+Q14123); assay: Relative binding to Phosphodiesterase 1 and Phosphodiesterase 5, ratio of IC50; format: protein assay
[4] = Inhibitory concentration against human phosphodiesterase 8 activity
Summary of the method: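 Scintillation proximity assay using a cAMP-PDE SPA kit, with 0.05 μM cAMP as substrate.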

[5] = target: T1, cGMP-specific 3',5'-cyclic phosphodiesterase; assay: Percentage inhibition of human phosphodiesterase 5 at 100 nM
Phosphodiesterase 7 = Phosphodiesterase 7 (Homo sapiens, UniProt Q13946+Q9NP56); assay: Inhibition of human phosphodiesterase 7; format: protein assay
Phosphodiesterase 1 = Phosphodiesterase 1 (Homo sapiens, UniProt P54750+Q01064+Q14123); assay: Inhibition of human phosphodiesterase 1; format: protein assay
[6] = target: cGMP-dependent 3',5'-cyclic phosphodiesterase (Homo sapiens, UniProt O00408); assay: Inhibition of human phosphodiesterase 2
cGMP-dependent 3',5'-cyclic phosphodiesterase, sequence (O00408 whole entry): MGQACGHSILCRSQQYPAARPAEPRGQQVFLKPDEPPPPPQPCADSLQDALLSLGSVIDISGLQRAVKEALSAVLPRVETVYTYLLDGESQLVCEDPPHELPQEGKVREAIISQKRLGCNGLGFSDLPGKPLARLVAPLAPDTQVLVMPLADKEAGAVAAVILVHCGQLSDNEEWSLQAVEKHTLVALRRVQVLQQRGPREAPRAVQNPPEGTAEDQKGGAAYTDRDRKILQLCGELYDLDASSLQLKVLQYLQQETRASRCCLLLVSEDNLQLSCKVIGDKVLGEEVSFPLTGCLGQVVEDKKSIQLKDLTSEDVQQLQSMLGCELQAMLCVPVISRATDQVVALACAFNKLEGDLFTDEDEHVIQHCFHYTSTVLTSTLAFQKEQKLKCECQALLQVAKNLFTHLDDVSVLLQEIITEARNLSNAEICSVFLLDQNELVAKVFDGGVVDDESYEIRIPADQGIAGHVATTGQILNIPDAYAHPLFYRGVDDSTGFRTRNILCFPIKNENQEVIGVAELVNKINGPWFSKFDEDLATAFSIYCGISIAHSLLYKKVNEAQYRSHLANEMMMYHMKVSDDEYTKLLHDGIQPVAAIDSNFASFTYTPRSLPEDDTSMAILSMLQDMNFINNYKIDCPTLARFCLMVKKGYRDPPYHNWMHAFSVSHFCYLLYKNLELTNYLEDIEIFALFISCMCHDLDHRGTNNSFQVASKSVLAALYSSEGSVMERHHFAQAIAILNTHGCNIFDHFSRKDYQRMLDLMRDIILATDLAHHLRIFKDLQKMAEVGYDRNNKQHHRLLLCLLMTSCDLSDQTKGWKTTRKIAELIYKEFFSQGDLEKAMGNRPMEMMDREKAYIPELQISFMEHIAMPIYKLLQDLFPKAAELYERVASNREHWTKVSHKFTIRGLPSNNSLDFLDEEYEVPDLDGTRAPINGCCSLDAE

[7] = target: cAMP and cAMP-inhibited cGMP 3',5'-cyclic phosphodiesterase 10A (Homo sapiens, UniProt Q9Y233); assay: Inhibitory concentration against human phosphodiesterase 10
cAMP and cAMP-inhibited cGMP 3',5'-cyclic phosphodiesterase 10A, sequence (Q9Y233 whole entry): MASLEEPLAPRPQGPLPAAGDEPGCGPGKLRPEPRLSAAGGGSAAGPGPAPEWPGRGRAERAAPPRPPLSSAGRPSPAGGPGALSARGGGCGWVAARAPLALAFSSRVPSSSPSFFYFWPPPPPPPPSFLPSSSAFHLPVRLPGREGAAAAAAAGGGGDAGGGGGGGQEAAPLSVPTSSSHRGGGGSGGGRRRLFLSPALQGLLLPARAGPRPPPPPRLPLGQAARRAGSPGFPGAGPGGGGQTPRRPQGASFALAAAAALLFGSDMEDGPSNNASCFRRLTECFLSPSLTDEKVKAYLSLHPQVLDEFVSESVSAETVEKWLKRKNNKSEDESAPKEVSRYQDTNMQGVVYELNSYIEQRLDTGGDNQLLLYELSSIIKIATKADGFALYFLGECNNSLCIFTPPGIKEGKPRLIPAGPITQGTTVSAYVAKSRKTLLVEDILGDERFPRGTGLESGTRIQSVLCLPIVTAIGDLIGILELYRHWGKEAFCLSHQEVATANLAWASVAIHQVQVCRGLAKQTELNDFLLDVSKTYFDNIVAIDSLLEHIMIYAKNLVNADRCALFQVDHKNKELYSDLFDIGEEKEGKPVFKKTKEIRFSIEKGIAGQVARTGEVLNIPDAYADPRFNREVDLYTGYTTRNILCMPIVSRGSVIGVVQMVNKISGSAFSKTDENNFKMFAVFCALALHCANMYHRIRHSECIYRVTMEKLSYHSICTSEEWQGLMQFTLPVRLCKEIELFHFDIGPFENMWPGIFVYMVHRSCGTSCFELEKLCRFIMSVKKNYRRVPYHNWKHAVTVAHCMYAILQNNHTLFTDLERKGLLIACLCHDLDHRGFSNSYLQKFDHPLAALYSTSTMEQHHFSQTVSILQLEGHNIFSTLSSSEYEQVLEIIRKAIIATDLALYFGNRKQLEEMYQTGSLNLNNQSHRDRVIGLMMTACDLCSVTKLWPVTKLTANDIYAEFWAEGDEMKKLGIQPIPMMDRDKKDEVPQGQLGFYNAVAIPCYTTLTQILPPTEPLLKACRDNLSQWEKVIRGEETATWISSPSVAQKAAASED

Phosphodiesterase 3 = Phosphodiesterase 3 (Homo sapiens, UniProt Q14432+Q13370); assay: Inhibition of human phosphodiesterase 3; format: protein assay
[8] = target: High affinity cGMP-specific 3',5'-cyclic phosphodiesterase 9A (Homo sapiens, UniProt O76083); assay: Inhibition of Phosphodiesterase 9
High affinity cGMP-specific 3',5'-cyclic phosphodiesterase 9A, sequence (O76083 whole entry): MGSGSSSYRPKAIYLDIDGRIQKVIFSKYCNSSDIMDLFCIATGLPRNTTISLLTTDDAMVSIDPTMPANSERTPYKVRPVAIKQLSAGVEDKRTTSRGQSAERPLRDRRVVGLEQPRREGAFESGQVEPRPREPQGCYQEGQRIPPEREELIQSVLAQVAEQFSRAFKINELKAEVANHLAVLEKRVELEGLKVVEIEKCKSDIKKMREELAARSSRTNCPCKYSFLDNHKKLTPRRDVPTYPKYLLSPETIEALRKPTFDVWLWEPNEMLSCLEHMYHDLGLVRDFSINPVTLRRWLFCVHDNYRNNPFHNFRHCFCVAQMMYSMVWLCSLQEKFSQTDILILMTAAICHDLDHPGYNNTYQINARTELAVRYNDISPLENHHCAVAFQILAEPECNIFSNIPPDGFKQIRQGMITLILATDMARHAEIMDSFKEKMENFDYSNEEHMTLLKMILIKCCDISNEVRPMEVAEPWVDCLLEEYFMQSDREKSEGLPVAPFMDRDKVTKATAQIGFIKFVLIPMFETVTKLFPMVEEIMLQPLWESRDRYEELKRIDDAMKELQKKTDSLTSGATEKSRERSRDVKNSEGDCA

Phosphodiesterase 4 = Phosphodiesterase 4 (Homo sapiens, UniProt P27815+Q08499+Q07343+Q08493); assay: Inhibition of human phosphodiesterase 4; format: protein assay
Phosphodiesterase 6 = assay: Inhibition of human phosphodiesterase 6; format: protein assay
[9] = target: Dual 3',5'-cyclic-AMP and -GMP phosphodiesterase 11A (Homo sapiens, UniProt Q9HCR9); assay: Inhibition of human phosphodiesterase 11
Dual 3',5'-cyclic-AMP and -GMP phosphodiesterase 11A, sequence (Q9HCR9 whole entry): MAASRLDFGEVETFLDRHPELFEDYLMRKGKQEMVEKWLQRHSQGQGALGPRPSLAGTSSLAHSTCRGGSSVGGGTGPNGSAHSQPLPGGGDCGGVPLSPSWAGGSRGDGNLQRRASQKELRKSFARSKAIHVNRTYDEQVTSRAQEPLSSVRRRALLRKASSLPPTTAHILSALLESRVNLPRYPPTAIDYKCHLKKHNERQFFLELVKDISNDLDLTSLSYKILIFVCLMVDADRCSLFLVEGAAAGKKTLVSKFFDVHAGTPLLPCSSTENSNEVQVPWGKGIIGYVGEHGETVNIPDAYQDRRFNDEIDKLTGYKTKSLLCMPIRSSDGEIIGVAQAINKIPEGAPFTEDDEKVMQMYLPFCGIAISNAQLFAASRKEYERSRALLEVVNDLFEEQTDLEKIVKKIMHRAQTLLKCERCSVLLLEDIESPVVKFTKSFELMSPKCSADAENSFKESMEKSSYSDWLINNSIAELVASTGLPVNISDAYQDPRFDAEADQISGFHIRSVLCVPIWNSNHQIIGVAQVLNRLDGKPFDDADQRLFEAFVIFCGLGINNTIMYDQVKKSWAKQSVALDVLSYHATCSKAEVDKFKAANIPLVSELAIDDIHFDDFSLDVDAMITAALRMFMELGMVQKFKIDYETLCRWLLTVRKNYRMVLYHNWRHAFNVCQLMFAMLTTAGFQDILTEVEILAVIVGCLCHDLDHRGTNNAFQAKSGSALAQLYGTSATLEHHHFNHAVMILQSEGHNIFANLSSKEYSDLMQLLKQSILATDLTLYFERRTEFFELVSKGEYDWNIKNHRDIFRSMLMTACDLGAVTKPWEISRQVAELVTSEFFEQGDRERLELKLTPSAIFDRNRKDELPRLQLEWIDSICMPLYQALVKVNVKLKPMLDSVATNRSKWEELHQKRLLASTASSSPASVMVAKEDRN

| SMILES | pIC50 [1] | Ratio [2] | other results |
| --- | --- | --- | --- |
| CCN1C(=O)c2c(nc(I)n2Cc2ccc(O)cc2)N2C[C@@H](Cc3ccccc3)N=C12 | 8.48 | 93.9 |  |
| CCCc1nn(C)c2c(=O)[nH]c(-c3cc(S(=O)(=O)N4CCN(C)CC4)ccc3OCC)nc12 |  |  | pIC50 [4]: < 5.00 |
| O=C1c2nc(Cc3ccccc3)n(Cc3ccccc3)c2N2C[C@@H](Cc3ccccc3)N=C2N1C1CC1 |  |  | inhibition [5]: 12% |
| CN1CC(=O)N2[C@H](c3ccc4c(c3)OCO4)c3[nH]c4ccccc4c3C[C@@H]2C1=O |  |  | IC50 (Phosphodiesterase 7): > 10000 nM; IC50 (Phosphodiesterase 1): > 10000 nM; pIC50 [4]: < 5.00; pIC50 [6]: < 5.00; pIC50 [7]: < 5.00; IC50 (Phosphodiesterase 3): > 10000 nM; pIC50 [8]: < 5.00 |
| CC(C)N1C(=O)c2[nH]c(Cc3ccccc3)nc2N2C[C@@H](Cc3ccccc3)N=C21 | 7.66 | 4 |  |
| CC[C@@H]1CN2C(=N1)N(CC)C(=O)c1nc(Cc3ccccc3)n(Cc3ccccc3)c12 |  |  | inhibition [5]: 4% |
| CCN1C(=O)c2[nH]c(Cc3ccccc3)nc2N2C[C@@H](C(C)C)N=C12 | 7.55 | 1 | Ratio [3]: 59 |
| CCN1C(=O)c2nc(Cc3ccccc3)n(Cc3ccccc3)c2N2C[C@@H](c3ccccc3)N=C12 | 7.40 | 1.3 |  |
| CCN1C(=O)c2c(nc(Cc3ccccc3)n2Cc2ccccc2)N2C[C@@H](Cc3ccccc3)N=C12 |  |  | inhibition [5]: 23% |
| O=C1c2[nH]c(Cc3ccccc3)nc2N2C[C@@H](Cc3ccccc3)N=C2N1CC(F)(F)F |  |  | inhibition [5]: 34% |
| CCN1C(=O)c2ncn(Cc3ccccc3)c2N2C[C@@H](Cc3ccccc3)N=C12 | 6.70 | 5 |  |
| CC[C@@H]1CN2C(=N1)N(CC)C(=O)c1[nH]c(Cc3ccccc3)nc12 | 7.48 | 2.4 | Ratio [3]: > 303 |
| O=C1c2nc(Cc3ccccc3)[nH]c2N2C[C@@H](Cc3ccccc3)N=C2N1C1CC1 |  |  | inhibition [5]: 21% |
| CCN1C(=O)c2[nH]c(Cc3ccccc3)nc2N2C1=N[C@@H]1CCC[C@@H]12 | 7.72 |  | Ratio [3]: 342 |
| CN1C(=O)c2nc(Cc3ccccc3)n(Cc3ccccc3)c2N2C[C@@H](Cc3ccccc3)N=C12 |  |  | inhibition [5]: 6% |
| CC(C)N1C(=O)c2nc(Cc3ccccc3)n(Cc3ccccc3)c2N2C[C@@H](Cc3ccccc3)N=C21 |  |  | inhibition [5]: 13% |
| CCN1C(=O)c2c(nc(I)n2Cc2ccccc2)N2C[C@@H](Cc3ccccc3)N=C12 |  |  | inhibition [5]: 32% |
| O=C1c2nc(Cc3ccccc3)n(Cc3ccccc3)c2N2C[C@@H](Cc3ccccc3)N=C2N1CC(F)(F)F |  |  | inhibition [5]: 7% |
| CON1C(=O)c2nc(Cc3ccccc3)n(Cc3ccccc3)c2N2C[C@@H](Cc3ccccc3)N=C12 |  |  | inhibition [5]: 17% |
| Oc1nc2n(c3nc(Cc4ccccc4)nc1-3)C[C@@H](Cc1ccccc1)N2 |  |  | inhibition [5]: 22% |
| CCN1C(=O)c2nc(Br)n(Cc3ccc(OC)cc3)c2N2C[C@@H](Cc3ccccc3)N=C12 | 7.32 | 7.8 |  |
| CCCc1nc(C)c2c(=O)nc(-c3cc(S(=O)(=O)N4CCN(CC)CC4)ccc3OCC)[nH]n12 |  |  | pIC50 [4]: < 5.00; pIC50 [6]: < 5.00; pIC50 [7]: 6.10; pIC50 [9]: 6.89 |
| CCCN1C(=O)c2[nH]c(Cc3ccccc3)nc2N2C[C@@H](Cc3ccccc3)N=C12 |  |  | inhibition [5]: 25% |
| CCN1C(=O)c2c(nc(Br)n2Cc2ccc(OC)cc2)N2C[C@@H](Cc3ccccc3)N=C12 |  | 4.8 |  |
| CCC[C@@H]1CN2C(=N1)N(CC)C(=O)c1[nH]c(Cc3ccccc3)nc12 | 7.22 | 0.7 | Ratio [3]: > 167 |
| CN1C(=O)c2[nH]c(Cc3ccccc3)nc2N2C1=N[C@@H]1CCC[C@@H]12 |  |  | Ratio [3]: 1.3 |
| CCN1C(=O)c2[nH]c(Cc3ccccc3)nc2N2C[C@@H](Cc3ccccc3)N=C12 |  | 1.8 | Ratio [3]: > 2220 |
| C=CCN1C(=O)c2nc(Cc3ccccc3)n(Cc3ccccc3)c2N2C[C@@H](Cc3ccccc3)N=C12 |  |  | inhibition [5]: 17% |
| CN1C(=O)c2[nH]c(Cc3ccccc3)nc2N2C[C@@H](Cc3ccccc3)N=C12 | 7.00 | 2.3 | Ratio [3]: 11 |
| CCC[C@@H]1CN2C(=N1)N(CC)C(=O)c1nc(Cc3ccccc3)n(Cc3ccccc3)c12 | 7.46 | 4.9 | Ratio [3]: > 286 |

Continued, in another order:

| pIC50 [1] | Ratio [2] | SMILES | other results |
| --- | --- | --- | --- |
| 8.11 | 51.3 | CCN1C(=O)c2nc(Br)n(Cc3ccc(O)cc3)c2N2C[C@@H](Cc3ccccc3)N=C12 | Ratio [3]: > 1590 |
| 7.40 | 3.6 | CCN1C(=O)c2c(nc(C#Cc3ccccc3)n2Cc2ccccc2)N2C[C@@H](Cc3ccccc3)N=C12 |  |
| 7.85 | 1.7 | CCN1C(=O)c2c(nc(C#Cc3ccccc3)n2Cc2ccc(OC)cc2)N2C[C@@H](Cc3ccccc3)N=C12 |  |
| 6.84 | 4.5 | CCN1C(=O)c2nc(Br)n(Cc3ccccc3)c2N2C[C@@H](Cc3ccccc3)N=C12 |  |
| 7.22 | 7.3 | CCN1C(=O)c2nc(Cl)n(Cc3ccccc3)c2N2C[C@@H](Cc3ccccc3)N=C12 |  |
| 7.82 | 40 | CCN1C(=O)c2c(nc(C)n2Cc2ccc(O)cc2)N2C[C@@H](Cc3ccccc3)N=C12 |  |
| 7.42 | 7.5 | CCN1C(=O)c2nc(Cc3ccccc3)n(Cc3ccc(OC)cc3)c2N2C[C@@H](Cc3ccccc3)N=C12 |  |
| 8.60 | 72 | CCN1C(=O)c2c(nc(Br)n2Cc2ccc(O)cc2)N2C[C@@H](Cc3ccccc3)N=C12 | IC50 (Phosphodiesterase 7): > 10000 nM; IC50 (Phosphodiesterase 1): > 10000 nM; pIC50 [4]: < 5.00; IC50 (Phosphodiesterase 4): 1400 nM; pIC50 [6]: < 5.00; pIC50 [7]: 5.66; Ratio [3]: > 4000; IC50 (Phosphodiesterase 3): > 10000 nM; IC50 (Phosphodiesterase 6): 180 nM; pIC50 [8]: < 5.00; pIC50 [9]: 6.27 |
| 7.55 | 7.9 | CCN1C(=O)c2nc(Cc3ccccc3)n(Cc3ccc(O)cc3)c2N2C[C@@H](Cc3ccccc3)N=C12 |  |
| 8.64 | 93.5 | CCN1C(=O)c2c(nc(Cl)n2Cc2ccc(O)cc2)N2C[C@@H](Cc3ccccc3)N=C12 | Ratio [3]: > 4350 |
|  | 5.3 | CCN1C(=O)c2nc(Cc3ccccc3)n(Cc3ccccc3)c2N2C[C@@H](Cc3ccccc3)N=C12 | Ratio [3]: > 313 |
| 7.70 | 4.5 | CCN1C(=O)c2nc(C#Cc3ccccc3)n(Cc3ccc(OC)cc3)c2N2C[C@@H](Cc3ccccc3)N=C12 |  |
| 7.13 | 7.4 | CCN1C(=O)c2nc(CCc3ccccc3)n(Cc3ccccc3)c2N2C[C@@H](Cc3ccccc3)N=C12 |  |
| 6.89 | 1.8 | CCN1C(=O)c2c(nc(Cc3ccccc3)n2Cc2ccc(OC)cc2)N2C[C@@H](Cc3ccccc3)N=C12 |  |
| 7.54 | 7.4 | CCN1C(=O)c2c(nc(Cc3ccccc3)n2Cc2ccc(O)cc2)N2C[C@@H](Cc3ccccc3)N=C12 |  |
| 8.28 | 19.8 | CCN1C(=O)c2c(nc(C#Cc3ccccc3)n2Cc2ccc(O)cc2)N2C[C@@H](Cc3ccccc3)N=C12 |  |
| 8.19 | 23 | CCN1C(=O)c2nc(C#Cc3ccccc3)n(Cc3ccc(O)cc3)c2N2C[C@@H](Cc3ccccc3)N=C12 | Ratio [3]: > 1540 |
|  | 15 | CCN1C(=O)c2nc(C#Cc3ccccc3)n(Cc3ccccc3)c2N2C[C@@H](Cc3ccccc3)N=C12 | Ratio [3]: > 303 |
